Test results as given in ChEMBL document CHEMBL1671820, “Incorporation of basic side chains into cryptolepine scaffold: structure-antimalarial activity relationships and mechanistic studies” (J Med Chem, 2011).

Key:
[1] = system: Plasmodium falciparum; test: Antiplasmodial activity against chloroquine-resistant ring stage Plasmodium falciparum W2 infected in human red blood cells after 48 hrs; type: functional, organism-based; settings: W2, 48 h
[2] = Inhibition of Plasmodium falciparum falcipain 2
[3] = system: Plasmodium falciparum; test: Antiplasmodial activity against chloroquine and pyrimethamine-resistant ring stage Plasmodium falciparum V1/S infected in human red blood cells after 48 hrs; type: functional, organism-based
[4] = system: Heme; test: Binding affinity to heme by UV-visible titration
Summary of the method: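 Hematin monomer (FPIX-OH, 10 μM) in pH 5.5 HEPES-buffered 40% DMSO v/v at 25 C, titrated with ligand from 100 μM solution until above hematin concentration. Stirred 1 min per addition; spectra 230–500 nm, Soret change at 402 nm. Absorbance dilution-corrected, nonlinear fit for Kd; Kass calculated from Kd.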

[5] = system: Plasmodium falciparum; test: Antiplasmodial activity against chloroquine-sensitive ring stage Plasmodium falciparum 3D7 infected in human red blood cells after 48 hrs; type: functional, organism-based; settings: 3D7, 48 h
[6] = Inhibition of Plasmodium falciparum falcipain 3
[7] = system: Nucleic Acid; test: Binding affinity to s(GATCCTAGGATC)2-DNA by fluorescence spectroscopy; type: nucleic-acid assay
Summary of the method: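 Buffer 0.01 M phosphate pH 7.4, 0.1 M NaCl, 25.0 C, 1 cm quartz cuvettes. Fluorescence: excitation 339 nm, emission 450–500 nm. Dilution-corrected intensity change fitted to single-site binding for Kd; Kass taken as 1/Kd.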

[8] = system: Plasmodium falciparum; test: Antiplasmodial activity against chloroquine-sensitive, mefloquine-resistant ring stage Plasmodium falciparum D6 infected in human red blood cells after 48 hrs; type: functional, organism-based; settings: D6, 48 h
[9] = Selectivity index, ratio of IC50 for african green monkey Vero cells to IC50 for chloroquine-resistant ring stage Plasmodium falciparum W2; type: toxicity, cell-based; settings: read-out: Ratio IC50
Summary of the method: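 Vero IC50 divided by W2 IC50. Vero: 15000 cells/well adhered overnight, then log dilutions from 30 mg/mL DMSO stock for 48 h. MTT 0.5 mg/mL final for 2 h at 37 C, formazan dissolved in 95% ethanol, A570 read against DMSO vehicle as 100% viability. W2: 48 h YOYO-1 flow-cytometric growth assay in human erythrocytes.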

[10] = system: Plasmodium falciparum; test: Resistance index, ratio of IC50 for chloroquine-resistant ring stage Plasmodium falciparum W2 to IC50 for chloroquine-sensitive ring stage Plasmodium falciparum 3D7; type: functional
Summary of the method: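 W2 IC50 divided by 3D7 IC50. Both were measured by 48 h YOYO-1 flow-cytometric growth assay on sorbitol-synchronised 1% ring-stage cultures in human erythrocytes at 37 C under 3% O2.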

[11] = system: Vero; test: Cytotoxicity against african green monkey Vero cells after 48 hrs by MTT assay; type: cell-based; settings: Chlorocebus sabaeus
Summary of the method: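 Vero monkey kidney cells in DMEM with 10% FBS at 37 C, 7% CO2; seeded 15000 cells/well and adhered overnight. Log dilutions from 30 mg/mL DMSO stock, 48 h exposure. MTT at 0.5 mg/mL final for 2 h; formazan dissolved in 95% ethanol, read at 570 nm. Viability relative to DMSO-medium wells; IC50 from concentration–viability curve; doxorubicin as standard.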

Row | SMILES | IC50 [1] | IC50 [2] | IC50 [3] | Ka [4] | IC50 [5] | IC50 [6] | Ka [7] | IC50 [8] | selectivity ratio [9] | Ratio IC50 [10] | IC50 [11]
1 | CCN(CC)c1c2ccccc2[n+](C)c2c1[nH]c1ccccc12.[Cl-] | 1250 nM | 18 µM | 1770 nM | 0.19 ×10⁶ /M | 2200 nM | 46.3 µM | 0.47 ×10⁶ /M | 1290 nM | 2 | 0.7 | 
2 | CC(C)CN1CCC(Nc2c3ccccc3[n+](C)c3c2[nH]c2ccccc23)CC1.[Cl-] | 70 nM | 10.5 µM | 76 nM | 0.227 ×10⁶ /M | 70 nM | 16 µM | 0.74 ×10⁶ /M | 86 nM | 70 | 0.9 | 
3 | C[n+]1c2ccccc2c(NC2CCN(Cc3ccccc3)CC2)c2[nH]c3ccccc3c21.[Cl-] | 108 nM | 12.8 µM | 59 nM | 0.125 ×10⁶ /M | 56 nM |  | 0.68 ×10⁶ /M | 86 nM | 21 | 1.8 | 
4 | CCN(CC)CCCCNc1c2ccccc2[n+](C)c2c1[nH]c1ccccc12.[Cl-] | 29 nM |  | 66 nM | 0.15 ×10⁶ /M | 22.3 nM |  | 9 ×10⁶ /M | 71 nM | 358 | 0.4 | 10 µM
5 | C[n+]1c2cc(Cl)ccc2c(NC2CCNCC2)c2[nH]c3ccccc3c21.[Cl-] | 45 nM | 5.6 µM | 52 nM | 0.18 ×10⁶ /M | 65 nM |  | 4.5 ×10⁶ /M | 70 nM | 98 | 0.9 | 
6 | CCN(CC)CCCNc1c2ccc(Cl)cc2[n+](C)c2c1[nH]c1ccccc12.[Cl-] | 21 nM | 11 µM | 40 nM | 0.11 ×10⁶ /M | 34 nM |  | 17 ×10⁶ /M | 70 nM | 60 | 0.5 | 13 µM
7 | CCN(CC)CCCC(C)Nc1c2ccccc2[n+](C)c2c1[nH]c1ccccc12.[Cl-] (stereo not given) | 122 nM | 11.6 µM | 274 nM | 0.062 ×10⁶ /M | 145 nM | 7 µM | 4.3 ×10⁶ /M | 161 nM | 103 | 0.4 | 
8 | CCN(CC)CCNc1c2ccccc2[n+](C)c2c1[nH]c1ccccc12.[Cl-] |  | > 50 µM | 72 nM | 0.41 ×10⁶ /M | 130 nM |  | 1.14 ×10⁶ /M | 70 nM | 34 | 1.2 | 
9 | C[n+]1c2ccccc2c(NCCCN2CCCCC2)c2[nH]c3ccccc3c21.[Cl-] |  |  | 28 nM | 0.161 ×10⁶ /M | 23 nM |  | 5.3 ×10⁶ /M | 34 nM | 56 | 1.3 | 20 µM
10 | CC(CN(C)C)Nc1c2ccccc2[n+](C)c2c1[nH]c1ccccc12.[Cl-] (stereo not given) | 142 nM | 8.3 µM | 165 nM | 0.148 ×10⁶ /M | 202 nM | 14 µM | 1.9 ×10⁶ /M | 78 nM | 23 | 0.9 | 
11 | CN(C)CCCNc1c2ccccc2[n+](C)c2c1[nH]c1ccccc12.[Cl-] | 20 nM | 34 µM | 51 nM | 0.066 ×10⁶ /M | 24 nM | > 50 µM | 3 ×10⁶ /M | 46 nM | 109 | 0.4 | 
12 | CN(C)CCNc1c2ccccc2[n+](C)c2c1[nH]c1ccccc12.[Cl-] |  | > 50 µM | 85 nM | 0.12 ×10⁶ /M | 62 nM |  | 3.1 ×10⁶ /M | 66 nM | 111 | 0.8 | 
13 | C[n+]1c2ccccc2c(Nc2ccc(N3CCCCC3)cc2)c2[nH]c3ccccc3c21.[Cl-] | 455 nM | 8.2 µM | 176 nM | 0.21 ×10⁶ /M | 375 nM |  | 3.4 ×10⁶ /M | 287 nM | 11 | 2.6 | 
14 | CCN(CC)Cc1ccc(Nc2c3ccccc3[n+](C)c3c2[nH]c2ccccc23)cc1O.[Cl-] | 52 nM | 15.2 µM | 15 nM | 0.075 ×10⁶ /M | 56 nM |  | 0.8 ×10⁶ /M | 24 nM | 17 | 3.5 | 
15 | C[n+]1c2ccccc2c(Nc2ccccc2)c2[nH]c3ccccc3c21.[Cl-] | 265 nM | 14 µM | 128 nM | 0.155 ×10⁶ /M | 291 nM |  | 0.51 ×10⁶ /M | 154 nM | 2 | 0.2 | 
16 | C[n+]1c2cc(Cl)ccc2c(NC2CCNCC2)c2[nH]c3cc(Cl)ccc3c21.[Cl-] | 48 nM | 4.8 µM | 35 nM | 0.12 ×10⁶ /M | 31 nM |  | 1.6 ×10⁶ /M | 30 nM | 16 | 1.4 | 
17 | C[n+]1c2ccccc2c(NCCN)c2[nH]c3ccccc3c21.[Cl-] | 89 nM | 6.3 µM | 156 nM | 0.127 ×10⁶ /M | 115 nM | > 25 µM | 0.85 ×10⁶ /M | 107 nM | 678 | 0.6 | 60 µM
18 | C[n+]1c2ccccc2c(NCCCN)c2[nH]c3ccccc3c21.[Cl-] | 26 nM | 11 µM | 133 nM | 0.18 ×10⁶ /M | 54 nM | 14 µM | 0.25 ×10⁶ /M | 71 nM | 371 | 0.2 | 10 µM
19 | C[n+]1c2ccccc2c(NCCCCN)c2[nH]c3ccccc3c21.[Cl-] | 65 nM |  | 422 nM | 0.147 ×10⁶ /M | 190 nM |  | 1.4 ×10⁶ /M | 245 nM | 1310 | 0.2 | > 85 µM
20 | C[n+]1c2ccccc2c(Nc2cccnc2)c2[nH]c3ccccc3c21.[Cl-] | 180 nM | 9.32 µM | 279 nM | 0.17 ×10⁶ /M | 247 nM |  | 1 ×10⁶ /M | 166 nM | 14 | 0.6 | 
21 | CN(C)CC(C)(C)CNc1c2ccccc2[n+](C)c2c1[nH]c1ccccc12.[Cl-] |  | 33.5 µM | 144 nM | 0.069 ×10⁶ /M | 146 nM | 26 µM | 2.6 ×10⁶ /M | 250 nM | 18 | 1.3 | 
22 | C[n+]1c2ccccc2c(NC2CCN(Cc3ccccc3O)CC2)c2[nH]c3ccccc3c21.[Cl-] | 276 nM | 14.8 µM | 418 nM | 0.108 ×10⁶ /M | 536 nM | 43 µM | 0.6 ×10⁶ /M | 185 nM | 10 | 0.7 | 
23 | CC(C)NCCCNc1c2ccccc2[n+](C)c2c1[nH]c1ccccc12.[Cl-] |  | > 25 µM | 28 nM | 0.2 ×10⁶ /M | 26.1 nM |  | 5 ×10⁶ /M | 34 nM | 125 | 0.8 | 
24 | CCN(CC)CCCNc1c2ccccc2[n+](C)c2c1[nH]c1ccccc12.[Cl-] |  |  | 29 nM | 0.127 ×10⁶ /M | 20 nM |  | 9.1 ×10⁶ /M |  | 78 | 1.1 | 
